Bioassay records from PubChem BioAssay.
RORA inh: inhibitors of orphan receptor RORA, primary screen, cell-based, luminescence | Nuclear receptor ROR-alpha (Homo sapiens), P35398 | CHO-K1 Gal4-RORA LBD luciferase reporter | inhibition, % at 10 µM | 0.43% of 65,000 active;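 active means inhibition above the mean of all tested compounds plus 3 SD, cut at about 52% in these data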;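 further: 0% = RORA-transfected cells with DMSO and 100% = mock-transfected cells lacking RORA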
Target sequence (P35398 whole entry, looked up, the tested form may be a part): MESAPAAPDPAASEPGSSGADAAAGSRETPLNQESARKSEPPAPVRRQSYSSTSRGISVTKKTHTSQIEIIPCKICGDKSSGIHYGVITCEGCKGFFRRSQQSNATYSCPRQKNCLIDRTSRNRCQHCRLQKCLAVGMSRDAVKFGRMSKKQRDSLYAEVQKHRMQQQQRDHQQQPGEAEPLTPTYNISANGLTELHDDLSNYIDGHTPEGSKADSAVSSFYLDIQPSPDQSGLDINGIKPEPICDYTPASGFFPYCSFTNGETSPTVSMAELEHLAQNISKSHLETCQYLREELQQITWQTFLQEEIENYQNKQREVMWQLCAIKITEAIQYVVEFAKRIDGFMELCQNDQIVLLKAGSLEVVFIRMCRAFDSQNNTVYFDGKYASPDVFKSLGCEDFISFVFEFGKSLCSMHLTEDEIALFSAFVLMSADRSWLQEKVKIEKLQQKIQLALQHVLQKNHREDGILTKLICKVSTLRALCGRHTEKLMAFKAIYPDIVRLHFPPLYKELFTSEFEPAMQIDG
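Material: transiently transfected CHO-K1 cells, Gal4-DBD/human RORA-LBD fusion plus 5xGal4-luciferase reporter; doses: single concentration per compound, 10 µM final; incubation: 20 h at 37 °C; detection: luminescence from basal luciferase reporter expression; read-out: % inhibition of basal luciferase versus +RORA/-RORA DMSO controls; replication: tested once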
Active calls of the source: *. Shown is part of a subset that was picked to be rich in hits.

SMILES	RORA inh
CC(=O)c1ccc(N2CCN(c3ccc(C(F)(F)F)cn3)CC2)cc1	54*
Cc1ccc(C)n1-c1ccc(N2CCOCC2)nc1	12
O=C(NCc1cccs1)c1noc2c1CCCC2	-55
Nc1nc2ccc(Oc3ccccc3)cc2s1	-33
COc1ccc(C2CCCN2C(=O)Nc2cccc(C(C)=O)c2)cc1OC (configuration not stated)	-5
Cc1nc2c(ccc3nc(NC(=O)c4ccc5c(c4)OCCO5)sc32)s1	8
CNc1nc2c(c(=O)[nH]c(=O)n2C)n1CCOC	9
O=C(C1CCCN(S(=O)(=O)c2cccs2)C1)N1CCC(N2CCCCC2)CC1 (configuration not stated)	14
Cc1ccc(NC(=O)Cn2nc(C)c3ccccc3c2=O)cc1F	7
NC(=O)C1CCN(CCC(=O)Nc2ccc(Br)cc2)CC1	5
CC(=O)Nc1ccc(S(=O)(=O)N2CCN(C(=O)N3CCCCCC3)CC2)cc1	3
CC1CN(c2ncnc3c2cnn3-c2ccc(Cl)cc2)CC(C)O1 (configuration not stated)	-67
Cc1cccc2cc(COC(=O)COc3ccccc3)c(=O)[nH]c12	-10
Nc1nnnn1/N=C/C(Br)=C/c1ccccc1	77*
Cc1cc(C)c(-c2cc(C(F)(F)F)no2)c(=O)[nH]1	9
COc1cc(NC(=O)CSc2nc(C)cs2)cc(OC)c1	6
c1ccc2nc(-c3nc4ccccc4[nH]3)ccc2c1	66*
CCCNc1nc2c(c(=O)n(C)c(=O)n2C)n1Cc1cccc(C)c1	55*
CCS(=O)(=O)N1CCCC(c2nc(-c3cccc(OC)c3)no2)C1 (configuration not stated)	-39
Cc1cccc(-n2ncc3c(NCCCO)ncnc32)c1	-83
CC1=C(C(=O)OC(C)(C)C)C(c2ccco2)C(C#N)=C(N)O1 (configuration not stated)	-2
Nc1nc(CSc2nc3ccccc3s2)nc(N2CCCCC2)n1	-14
C=CCn1c(SCC(=O)Nc2nccs2)nnc1-c1cc2cccc(OC)c2o1	10
c1ccc(-c2noc(-c3cccc4ccccc34)n2)cc1	-61
COc1ccc(CNC(=O)CSc2nnnn2Cc2ccccc2)cc1	-32
SMILES	RORA inh
c1ccn2c(CNc3ncnc4sccc34)nnc2c1	-2
C=CS(=O)(=O)c1ccc(Oc2ccc(S(=O)(=O)C=C)cc2)cc1	94*
Cc1ccccc1Cc1c(C)nc2ncnn2c1C	5
CCOc1nc(-c2ccccc2)ccc1-c1noc(COC)n1	-3
COc1ccc(N2CCN(C(=O)C3CCC(Cn4c(=S)[nH]c5ccccc5c4=O)CC3)CC2)cc1 (configuration not stated)	-18
c1csc(CCNc2ncnc3sc4c(c23)CCC4)c1	72*
CCOC(=O)c1[nH]c(C)c(C(=O)Nc2ccccc2C)c1C	-81
CCCCNC(=O)c1cc(-c2ccc(OC)cc2)on1	-59
CCOC(=O)C1=C(C)N(c2ccccc2)C(=O)C1CC(=O)O (configuration not stated)	16
COCc1nc(-c2ccc(-c3ccc(OC)cc3)nc2OC)no1	-49
CCCCC(=O)N(c1ccc(C)c(C)c1)C1C=CS(=O)(=O)C1 (configuration not stated)	3
c1ccc(N2CCN(c3ccccc3)C2c2cccs2)cc1	-58
Cc1ccc2[nH]c(-c3cccc(N)c3)cc2c1	-55
CCN(CC)c1ccc(NC(=O)c2ccccc2F)cc1	-70
C=CCSc1nncn1/N=C/c1ccc(OC)cc1	-91
Cc1cc(NC(=O)CSc2ncnc3ccccc23)no1	-3
COc1ccc(-n2ncc3c(N4CCCCC4)ncnc32)cc1	87*
COc1ccc(-n2ncc3c(N(C)C4CCCCC4)ncnc32)cc1	76*
CCCCc1ccc(NC(=O)C2CCN(S(C)(=O)=O)CC2)cc1	6
COCCn1c(SCC(=O)Nc2cccc(C)c2)nnc1C(C)C	-26
CCOc1ccc2ccccc2c1C(=O)N1CCOCC1	-2
O=S1(=O)Nc2c(ccc3cccnc23)-c2ccccc21	74*
CCCCn1c(SCC(=O)NCc2ccco2)nnc1-c1ccoc1C	6
CCOc1ccc(-c2nc(CSCC(=O)NCc3ccco3)c(C)o2)cc1	94*
CCCn1c(C)cc(C(=O)CN2C(=O)c3ccccc3C2=O)c1C	-55
SMILES	RORA inh
CCc1c(C)nc2cc(-c3ccc(OC)cc3)[nH]n2c1=O	-58
Cc1nnc(SCC(=O)Nc2ccc3c(c2)COC3=O)n1-c1ccccc1	6
Cn1nc(CC(=O)Nc2ccc(N3CCN(C(=O)OC(C)(C)C)CC3)cc2)c2ccccc2c1=O	86*
CC(=O)c1c(C)[nH]c(C(=O)Nc2ccc(C)cn2)c1C	73*
CC1(C)CC(=O)C(/C=N/c2ncccc2C(=O)O)=C(O)C1	2
CCOc1ccc(-c2noc(CCC(=O)O)n2)cc1	54*
COc1ccccc1C(=O)Nc1ccccn1	-45
O=C(CSc1nnnn1C1CC2CCC1C2)Nc1ccnc2ccccc12 (configuration not stated)	85*
Cc1cccc2cc(COC(=O)C(C)C)c(=O)[nH]c12	12
CCN(c1ccccc1)c1ncnc2c1cnn2-c1ccccc1	-59
O=C(Nc1cnc2sc3c(n2c1=O)CCCC3)c1ccc(F)cc1	-40
CC(C)C(=O)N1CCN(C2=NS(=O)(=O)c3ccccc32)CC1	16
O=C1c2ccccc2C(=O)N1CNc1ccccc1	17
COc1ccc(CCNC(=O)C2CCCN(S(=O)(=O)c3cccc4nonc34)C2)cc1OC (configuration not stated)	3
Cc1ccc2nc(-c3ccccc3)cn2c1	89*
CCc1ccc(-c2nc(CN3CCCC(C(=O)NCCc4ccc(OC)c(OC)c4)C3)c(C)o2)cc1 (configuration not stated)	-11
c1ccc(-c2noc(C3CCCCC3)n2)nc1	-61
O=C(Nc1ccc2c(c1)OCCO2)C1CCN(S(=O)(=O)c2ccc(Br)s2)CC1	-7
CCCCc1ccc(C2C(C#N)=C(N)SC(N)=C2C#N)s1	-8
O=C(NCc1ccc(F)cc1)c1cc2n(n1)C(C(F)(F)F)CC(C1CC1)N2 (configuration not stated)	-64
CC1CC(C)CN(C(=O)CSc2nnc(-c3ccc(Cl)s3)o2)C1 (configuration not stated)	-10
CC(=O)NCCn1c(SCC(=O)NCC2CCCO2)nc2ccccc2c1=O (configuration not stated)	6
O=C(Nc1ccc2c(c1)OCO2)Oc1ccccc1	-8
O=C(Nc1ccccc1)OCc1ccccn1	-60
Cc1csc(SCC(=O)c2cc(C)n(Cc3cccs3)c2C)n1	77*
SMILES	RORA inh
Cc1ccc(NC2=Nc3ccccc3CS2)cc1	61*
N=C1C(c2ccccc2)=C(O)CN1c1ccccc1N1CCOCC1	2
Cc1ccc(C(=O)CSc2nnc(CNc3ccc(C)cc3C)o2)cc1	-3
CC(C)NC(=O)CCNS(=O)(=O)c1ccc(Br)cc1	8
CCOC(=O)N1CCN(Cc2nc3c(c(=O)[nH]c(=O)n3C)n2CCCc2ccccc2)CC1	20
Cn1cnnc1SCC(=O)Nc1ccccc1C(=O)NC1CCCC1	-4
